Assay results gathered from unrelated publications.
Lines come from different studies, so protocols differ.
KCNH2: Voltage-gated inwardly rectifying potassium channel KCNH2 (KCNH2, Homo sapiens, UniProt Q12809)

`CC(C)n1cc(C#N)c2cc(-n3cc(C(=O)O)cn3)ccc21` gave a Tmax of 4.01 h (human, plasma; oral, 300 mg, single dose, fasted, healthy volunteers).
For `CN1C[C@H](COc2nccc3c(NCc4ccco4)cc(Cl)nc23)OC1=O`, the inhibition was 21.4% (KCNH2; ion current, inhibitor; HEK293; 10 µM).
For `COc1nc(-c2cccc(-c3ccccc3)c2C)ccc1CNCCNC(=O)CCCCCCCCCCC(=O)N1CCN(CCNC(=O)c2cc3c(=O)n4cccc(C)c4nc3n(CCc3cccs3)c2=N)CC1`, the MRT(0-t) was 12.4 h (male Sprague-Dawley rat, plasma; oral, 40 mg/kg).
The Tmax of `COc1ccc2c(c1)CN(C(=O)CCN1CCC(Cc3ccccc3)CC1)CC[S@@+]2[O-]` is reported as 0 h (male human, plasma; intravenous, 0.01 mg/kg, healthy volunteers).
The inhibition of `CC(=O)N1CCC(C(=O)N2CCN3C(=O)c4cc(-c5ccccc5)ccc4NC(=O)C3C2)CC1` (stereo not shown) is reported as 2.6% (KCNH2; ion current, inhibitor, patch clamp; HEK293; 0.1 µM).
For `N[C@H]1C(O)O[C@H](CO)[C@@H](O)[C@@H]1O` (stereo partly shown), the viability was 102% (Caco-2; cell growth or viability, CCK-8; 10 mM).
For `COc1cccc(OC)c1-c1cc(C(=O)NC2(C(=O)O)C3CC4CC(C3)CC2C4)nn1-c1ccc(C(=O)N(C)CCCN(C)CCCN(C)C(=O)CN2CCN(CC(=O)[O-])CCN(CC(=O)[O-])CCN(CC(=O)[O-])CC2)cc1C(C)C.[177Lu+3]` (stereo not shown), the tracer uptake was 0.28 %ID/g (HT-29; pancreas; 7 days, tumour-bearing).
`CCOC(=O)C1=C(CN2CCC[C@@H]2C(=O)Nc2ccc(B(O)O)cc2)NC(c2nccs2)=N[C@H]1c1ccc(F)cc1Br` has an inhibition of 31.8% (KCNH2; ion current, inhibitor, patch clamp; HEK293; 3 µM, pH 7.4).
`O=C(COc1ccc(Cl)cc1)NC12CC(c3nnc([C@H]4C[C@@H](OC(F)(F)F)C4)o3)(C1)C2` has a Tmax of 24 h (human, plasma; oral, 100 mg, single dose, fasted, healthy volunteers).
With `C[C@H]1Oc2cc(cnc2N)-c2c(nn(C)c2C#N)CN(C)C(=O)c2ccc(F)cc21` the MRT(0-inf) was 11.7 h (male Sprague-Dawley rat, plasma; oral, 10 mg/kg, single dose).
